According to ChEMBL document CHEMBL2016555, “4-Methoxy-N-[2-(trifluoromethyl)biphenyl-4-ylcarbamoyl]nicotinamide: A Potent and Selective Agonist of S1P1” (ACS Med Chem Lett, 2011):
pEC50: −log10 of the molar value. Values after ≈ are worked out from the molar mass of the structure shown.

Experiments:
Plasma = assay: (§1) Plasma concentration in Lewis rat at 1 mg/kg, po at 24 hrs; type: ADME, organism-based; set-up: dose 1 mg/kg, route oral; settings: in vivo, 24 h, BLD = below limit of detection
Summary of the method: (§2)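 Female Lewis rats (N = 5/group) given one oral dose of 1 mg/kg (20% captisol, 1% HPMC, 1% pluronic F68, pH 2.1 with MSA); blood lymphocyte count and total plasma compound measured at 24 h; POC vs vehicle, ANOVA/Dunnett's test.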

[1] = biological target: T1, Sphingosine 1-phosphate receptor 1 (Homo sapiens, UniProt P21453); assay: Agonist activity at human S1P1 expressed in U2OS cells coexpressing eGFP assessed as receptor internalization after 1 hr by microscopic analysis; type: functional, cell-based
Summary of the method: (§3)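 Human S1P1–eGFP fusion protein expressed in U2OS cells; agonism read as receptor internalization; EC50 derived, efficacy expressed relative to 1-(4-(6-benzylbenzofuran-2-yl)-3-fluorobenzyl)azetidine-3-carboxylic acid at 1.0 μM.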

[2] = biological target: T1, Sphingosine 1-phosphate receptor 1; assay: Agonist activity at human S1P1 expressed in U2OS cells coexpressing eGFP assessed as receptor internalization after 1 hr by microscopic analysis relative to 1-(4-(6-benzylbenzofuran-2-yl)-3-fluorobenzyl)azetidine-3-carboxylic acid; type: functional, cell-based; summary of the method: as §3
[3] = Solubility of the compound in 0.01 M aqueous HCl; type: physicochemical
[4] = Solubility of the compound in phosphate buffer saline at pH 7.4; type: physicochemical; settings: phosphate buffered saline
[5] = Solubility of the compound in simulated intestinal fluid; type: physicochemical
[6] = Apparent permeability across pig LLC-PK1 cells; type: ADME, cell-based, Sus scrofa
Summary of the method: (§4)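 Permeability across porcine proximal tubule LLC-PK1 cell monolayers; apparent permeability (Papp) and efflux ratio determined.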

[7] = Efflux ratio of apparent permeability across pig LLC-PK1 cells; type: ADME, cell-based, Sus scrofa; summary of the method: as §4
[8] = Intrinsic clearance in rat liver microsomes after 30 mins; type: ADME, Microsome; settings: read-out: CLH
Rattus norvegicus = assay: Immunosuppressive activity in Lewis rat assessed as change in peripheral lymphocyte count at 1 mg/kg, po after 24 hrs relative to vehicle treated control; type: functional; summary of the method: as §2
[9] = as §1; type: ADME, organism-based; set-up: dose 1 mg/kg, route oral; settings: Lewis, plasma; summary of the method: as §2

T1 sequence (P21453 whole entry, the tested form may be a part): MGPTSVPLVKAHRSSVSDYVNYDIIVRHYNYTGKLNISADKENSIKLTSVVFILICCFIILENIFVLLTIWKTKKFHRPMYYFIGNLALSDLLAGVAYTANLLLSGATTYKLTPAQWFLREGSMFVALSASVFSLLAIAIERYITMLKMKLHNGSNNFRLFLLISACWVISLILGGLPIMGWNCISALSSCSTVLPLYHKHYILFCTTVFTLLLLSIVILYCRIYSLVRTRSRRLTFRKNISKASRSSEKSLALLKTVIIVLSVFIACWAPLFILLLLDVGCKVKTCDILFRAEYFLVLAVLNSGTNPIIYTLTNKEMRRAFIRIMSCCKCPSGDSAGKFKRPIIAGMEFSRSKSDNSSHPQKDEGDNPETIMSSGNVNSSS

SMILES	Cp (Plasma)	pEC50 [1]	Efficacy [2] [%]	solubility [3] [µg/mL]	solubility [4] [µg/mL]	solubility [5] [µg/mL]	Papp [6] [×10⁻⁶ cm/s]	efflux ratio [7]	microsomal CLint [8] [µL/min/mg]	Activity (Rattus norvegicus) [%]	concentration at 24 h [9] [ng/mL]
COc1ccccc1C(=O)NC(=O)Nc1ccc(C(C)C)c(C(F)(F)F)c1	BLD	7.85	110	< 1	< 1	6.9 (≈ 18.1 µM)	2.1	1	< 14	-16	–
COc1ccccc1C(=O)NC(=O)Nc1ccc(-c2ccccc2)c(C(C)C)c1	–	8.27	120	< 1	< 1	24 (≈ 61.8 µM)	1.2	1	< 14	3	7
COc1ccccc1C(=O)NC(=O)Nc1ccc(-c2ccccc2)c(C(F)(F)F)c1	–	7.17	110	< 1	< 1	23 (≈ 55.5 µM)	< 1	–	15	-20	4.9
COc1ccccc1C(=O)NC(=O)Nc1ccc(N2CCCCC2)c(Cl)c1	–	6.64	120	3.6 (≈ 9.28 µM)	< 1	8.5 (≈ 21.9 µM)	< 1	–	36	–	–
COc1ccccc1C(=O)NC(=O)Nc1ccc(N2CCCCC2)c(C(F)(F)F)c1	–	7.89	120	3 (≈ 7.12 µM)	< 1	4.1 (≈ 9.73 µM)	< 1	–	26	–	–
